{"source": "ChEMBL document CHEMBL3576792", "about": "“Enhancement of antibiotic activity against multidrug-resistant bacteria by the efflux pump inhibitor 3,4-dibromopyrrole-2,5-dione isolated from a Pseudoalteromonas sp” (J Nat Prod, 2015)", "key": {"Escherichia coli [1]": {"test_system": "Escherichia coli", "test": "Antibacterial activity against Escherichia coli transformed with plasmid carrying MG1655 deltaBC/pXYM by p-iodonitrotetrazolium chloride colorimetric assay", "assay_type": "functional", "summary_of_the_method": "(§1)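 Two-fold broth microdilution in Mueller-Hinton broth, read by p-iodonitrotetrazolium chloride colorimetric assay. MIC is the lowest concentration giving no visible growth. MG1655 ΔacrB ΔtolC strains carrying pABM or pXYM were always cultured with 100 μg/mL ampicillin and 1 mM IPTG. Medium, inoculum and 1% DMSO (final) served as negative control.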"}, "Escherichia coli K-12 [2]": {"test_system": "Escherichia coli K-12", "test": "Inhibition of AcrAB-TolC pump in Escherichia coli K-12 AG100 assessed as increase in H33342 accumulation at 64 ug/ml after 60 mins by accumulation assay"}, "Escherichia coli [3]": {"test_system": "Escherichia coli", "test": "Potentiation of chloramphenicol-induced antibacterial activity Escherichia coli transformed with plasmid carrying MG1655 deltaBC/pXYM by p-iodonitrotetrazolium chloride colorimetric assay", "assay_type": "functional"}, "Escherichia coli [4]": {"test_system": "Escherichia coli", "test": "Potentiation of ciprofloxacin-induced antibacterial activity Escherichia coli transformed with plasmid carrying MG1655 deltaBC/pABM assessed as ciprofloxacin MIC by p-iodonitrotetrazolium chloride colorimetric assay", "assay_type": "functional", "summary_of_the_method": "(§2)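 Checkerboard microdilution in Mueller-Hinton broth: two-fold dilutions of antibiotic crossed with dilutions of test compound above, at and below their MICs. Growth was read by INT colorimetric assay, with MIC as the lowest concentration showing no visible growth. FICs and FIC index were derived from these MICs. ΔBC/pABM and ΔBC/pXYM strains were grown with 100 μg/mL ampicillin and 1 mM IPTG.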"}, "Escherichia coli [5]": {"test_system": "Escherichia coli", "test": "Potentiation of oxacillin-induced antibacterial activity Escherichia coli transformed with plasmid carrying MG1655 deltaBC/pABM assessed as oxacillin MIC by p-iodonitrotetrazolium chloride colorimetric assay", "assay_type": "functional, organism-based", "summary_of_the_method": "as §2"}, "Escherichia coli [6]": {"test_system": "Escherichia coli", "test": "Potentiation of piperacillin-induced antibacterial activity Escherichia coli AG102 overexpressing AcrAB-TolC assessed as piperacillin MIC by p-iodonitrotetrazolium chloride colorimetric assay", "assay_type": "functional", "summary_of_the_method": "as §2"}, "Escherichia coli [7]": {"test_system": "Escherichia coli", "test": "Potentiation of chloramphenicol-induced antibacterial activity Escherichia coli transformed with plasmid carrying MG1655 deltaBC/pXYM assessed as chloramphenicol MIC by p-iodonitrotetrazolium chloride colorimetric assay", "assay_type": "functional", "summary_of_the_method": "as §2"}, "Escherichia coli K-12 [8]": {"test_system": "Escherichia coli K-12", "test": "Inhibition of AcrAB-TolC pump in Escherichia coli K-12 AG100 assessed as increase in intracellular H33342 fluorescence at 16 ug/ml after 60 mins by efflux inhibition assay", "assay_type": "cell-based", "summary_of_the_method": "(§3)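 AG100 (wild-type K-12) or AG100A (ΔacrAB) cells were grown in Luria broth at 37 °C and 200 rpm to OD600 1.0, PBS-washed and diluted to OD600 0.3. Cells took up 2.5 μM Hoechst 33342 with 22 mM glucose at 37 °C for about 30 min, then compound (0.06–64 μg/mL) or PAβN (15.6 μg/mL) was added. Fluorescence (Ex 350/Em 460 nm) was followed for 60 min and corrected for background. The last four time points were compared to dye-only control by ANOVA with Dunnett's test, run in duplicate.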"}, "Escherichia coli K-12 [9]": {"test_system": "Escherichia coli K-12", "test": "Inhibition of AcrAB-TolC pump in Escherichia coli K-12 AG100 assessed as inhibition of H33342 accumulation at 1 ug/ml after 60 mins by accumulation assay", "summary_of_the_method": "(§4)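 AG100 (wild-type K-12) or AG100A (ΔacrAB) grown in Luria broth at 37 °C and 200 rpm to OD600 1.0, PBS-washed, diluted to OD600 0.3. Cells given 2.5 μM H33342 with 22 mM glucose at 37 °C for ~30 min until stable, then compound (0.06–64 μg/mL) added. Fluorescence (Ex 350/Em 460) read for 60 min, background subtracted. Final 4 time points averaged; one-way ANOVA/Dunnett vs Hoechst-only; n = 8.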"}, "Escherichia coli K-12 [10]": {"test_system": "Escherichia coli K-12", "test": "Inhibition of AcrAB-TolC pump in Escherichia coli K-12 AG100 assessed as increase in intracellular H33342 fluorescence at 0.06 ug/ml after 60 mins by efflux inhibition assay", "assay_type": "cell-based", "summary_of_the_method": "as §3"}, "Escherichia coli [11]": {"test_system": "Escherichia coli", "test": "Potentiation of piperacillin-induced antibacterial activity Escherichia coli transformed with plasmid carrying MG1655 deltaBC/pABM by p-iodonitrotetrazolium chloride colorimetric assay", "assay_type": "functional, organism-based", "summary_of_the_method": "as §2"}, "Escherichia coli [12]": {"test_system": "Escherichia coli", "test": "Effect on intracellular H33342 accumulation in Escherichia coli AG100A after 60 mins by efflux inhibition assay", "assay_type": "functional, organism-based", "summary_of_the_method": "as §3"}, "Escherichia coli [13]": {"test_system": "Escherichia coli", "test": "Potentiation of oxacillin-induced antibacterial activity Escherichia coli transformed with plasmid carrying MG1655 deltaBC/pXYM by p-iodonitrotetrazolium chloride colorimetric assay", "assay_type": "functional"}, "Escherichia coli [14]": {"test_system": "Escherichia coli", "test": "Potentiation of oxacillin-induced antibacterial activity Escherichia coli transformed with plasmid carrying MG1655 deltaBC/pXYM assessed as oxacillin MIC by p-iodonitrotetrazolium chloride colorimetric assay", "assay_type": "functional", "summary_of_the_method": "as §2"}, "Escherichia coli [15]": {"test_system": "Escherichia coli", "test": "Antibacterial activity against Escherichia coli AG102 overexpressing AcrAB-TolC by p-iodonitrotetrazolium chloride colorimetric assay", "assay_type": "functional", "summary_of_the_method": "as §1"}, "Escherichia coli [16]": {"test_system": "Escherichia coli", "test": "Potentiation of erythromycin-induced antibacterial activity Escherichia coli transformed with plasmid carrying MG1655 deltaBC/pABM by p-iodonitrotetrazolium chloride colorimetric assay", "assay_type": "functional"}, "Escherichia coli [17]": {"test_system": "Escherichia coli", "test": "Potentiation of ciprofloxacin-induced antibacterial activity Escherichia coli transformed with plasmid carrying MG1655 deltaBC/pXYM by p-iodonitrotetrazolium chloride colorimetric assay", "assay_type": "functional"}, "Escherichia coli [18]": {"test_system": "Escherichia coli", "test": "Potentiation of tetracycline-induced antibacterial activity Escherichia coli AG102 overexpressing AcrAB-TolC by p-iodonitrotetrazolium chloride colorimetric assay", "assay_type": "functional"}, "Escherichia coli [19]": {"test_system": "Escherichia coli", "test": "Potentiation of erythromycin-induced antibacterial activity Escherichia coli AG102 overexpressing AcrAB-TolC by p-iodonitrotetrazolium chloride colorimetric assay", "assay_type": "functional"}, "Escherichia coli K-12 [20]": {"test_system": "Escherichia coli K-12", "test": "Inhibition of AcrAB-TolC pump in Escherichia coli K-12 AG100 assessed as […] at 4 ug/ml after 60 mins by accumulation assay", "summary_of_the_method": "as §4"}, "Escherichia coli [21]": {"test_system": "Escherichia coli", "test": "Potentiation of levofloxacin-induced antibacterial activity Escherichia coli transformed with plasmid carrying MG1655 deltaBC/pXYM assessed as levofloxacin MIC by p-iodonitrotetrazolium chloride colorimetric assay", "assay_type": "functional", "summary_of_the_method": "as §2"}, "Escherichia coli [22]": {"test_system": "Escherichia coli", "test": "Potentiation of levofloxacin-induced antibacterial activity Escherichia coli AG102 overexpressing AcrAB-TolC assessed as levofloxacin MIC by p-iodonitrotetrazolium chloride colorimetric assay", "assay_type": "functional", "summary_of_the_method": "as §2"}, "Escherichia coli [23]": {"test_system": "Escherichia coli", "test": "Effect on intracellular H33342 accumulation in Escherichia coli AG100A delta acrAB mutant at 1 ug/ml after 60 mins by accumulation assay", "assay_type": "functional", "summary_of_the_method": "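Cells grown in Luria broth at 37 °C, 200 rpm to OD600 1.0, then washed twice in PBS and diluted in glucose-free PBS to OD600 0.3. H33342 was used at 2.5 μM with 22 mM glucose at 37 °C and allowed to accumulate for ~30 min. Compound was then added and fluorescence (Ex 350/Em 460 nm) followed for 60 min. Values are the mean RFU of the final 4 min, after media-plus-compound background was subtracted. Run in duplicate, n = 8.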"}, "Escherichia coli [24]": {"test_system": "Escherichia coli", "test": "Potentiation of ciprofloxacin-induced antibacterial activity Escherichia coli AG102 overexpressing AcrAB-TolC assessed as ciprofloxacin MIC by p-iodonitrotetrazolium chloride colorimetric assay", "assay_type": "functional", "summary_of_the_method": "as §2"}}, "note": "Calls of active or inactive are those of the source. No cut-off for these calls is given here."}
{"smiles": "O=C1NC(=O)C(Br)=C1Br", "values": [{"measurement": "MIC", "setting": "Escherichia coli [1]", "result": 128, "unit": "mg/L"}, {"measurement": "RFU", "setting": "Escherichia coli K-12 [2]", "result": 1200}, {"measurement": "fractional inhibitory concentration index (FICI)", "setting": "Escherichia coli [3]", "result": 0.19}, {"measurement": "MIC", "setting": "Escherichia coli [4]", "result": 64, "unit": "mg/L"}, {"measurement": "MIC", "setting": "Escherichia coli [5]", "result": "inactive"}, {"measurement": "MIC", "setting": "Escherichia coli [6]", "result": 32, "unit": "mg/L"}, {"measurement": "MIC", "setting": "Escherichia coli [7]", "result": 64, "unit": "mg/L"}, {"measurement": "RFU", "setting": "Escherichia coli K-12 [8]", "result": -34}, {"measurement": "RFU", "setting": "Escherichia coli K-12 [9]", "result": 1010}, {"measurement": "RFU", "setting": "Escherichia coli K-12 [10]", "result": -422}, {"measurement": "fractional inhibitory concentration index (FICI)", "setting": "Escherichia coli [11]", "result": "inactive"}, {"measurement": "inhibition", "setting": "Escherichia coli [12]", "result": "inactive"}, {"measurement": "fractional inhibitory concentration index (FICI)", "setting": "Escherichia coli [13]", "result": 0.27}, {"measurement": "MIC", "setting": "Escherichia coli [14]", "result": 64, "unit": "mg/L"}, {"measurement": "MIC", "setting": "Escherichia coli [15]", "result": 256, "unit": "mg/L"}, {"measurement": "fractional inhibitory concentration index (FICI)", "setting": "Escherichia coli [16]", "result": 0.19}, {"measurement": "fractional inhibitory concentration index (FICI)", "setting": "Escherichia coli [17]", "result": 0.19}, {"measurement": "fractional inhibitory concentration index (FICI)", "setting": "Escherichia coli [18]", "result": 0.31}, {"measurement": "fractional inhibitory concentration index (FICI)", "setting": "Escherichia coli [19]", "result": 0.38}, {"measurement": "RFU", "setting": "Escherichia coli K-12 [20]", "result": 1130}, {"measurement": "MIC", "setting": "Escherichia coli [21]", "result": 32, "unit": "mg/L"}, {"measurement": "MIC", "setting": "Escherichia coli [22]", "result": 128, "unit": "mg/L"}, {"measurement": "RFU", "setting": "Escherichia coli [23]", "result": 1070}, {"measurement": "MIC", "setting": "Escherichia coli [24]", "result": 2, "unit": "mg/L"}]}
